In ChEMBL document CHEMBL1154873, “Synthesis and evaluation of the alpha-glucosidase inhibitory activity of 3-[4-(phenylsulfonamido)benzoyl]-2H-1-benzopyran-2-one derivatives” (Eur J Med Chem, 2010):

Assay: inhibition of yeast alpha-glucosidase pretreated for 10 mins before maltose challenge measured after 10 mins
Design: species or system Saccharomyces cerevisiae
Procedure, shortened: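 0.02 U α-glucosidase with compound in 67 mM potassium phosphate, pH 6.8, preincubated 37 °C 10 min. 0.1 M maltose added, then room temperature 10 min. Glucose detected colorimetrically at A490 against no-compound and no-enzyme/no-compound blanks. Compounds giving over 50% inhibition were retested at eight threefold-diluted concentrations in duplicate, and IC50 was derived by curve fitting.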

Structure (SMILES)	IC50 [µM]
COc1cc2cc(C(=O)c3ccc(NS(=O)(=O)c4ccccc4)cc3)c(=O)oc2cc1OC	> 30
O=C(c1ccc(NS(=O)(=O)c2ccccc2)cc1)c1cc2ccc(O)cc2oc1=O	5.77
Cc1ccc(S(=O)(=O)Nc2ccc(C(=O)c3cc4cc(C(C)(C)C)cc(C(C)(C)C)c4oc3=O)cc2)cc1	10.1
COc1ccc2cc(C(=O)c3ccc(NS(=O)(=O)c4ccc(C)cc4)cc3)c(=O)oc2c1	> 30
Cc1ccc(S(=O)(=O)Nc2ccc(C(=O)c3cc4ccc(O)cc4oc3=O)cc2)cc1	1.12
O=C(c1ccc(NS(=O)(=O)c2ccccc2)cc1)c1cc2cc(Br)ccc2oc1=O	> 30
Cc1ccc(S(=O)(=O)Nc2ccc(C(=O)c3cc4cc(Cl)ccc4oc3=O)cc2)cc1	26.7
CCN(CC)c1ccc2cc(C(=O)c3ccc(NS(=O)(=O)c4ccc(C)cc4)cc3)c(=O)oc2c1	0.347
COc1cc2cc(C(=O)c3ccc(NS(=O)(=O)c4ccc(C)cc4)cc3)c(=O)oc2cc1OC	5.59
COc1cc2cc(C(=O)c3ccc(NS(=O)(=O)c4ccccc4)cc3)c(=O)oc2cc1O	0.199

Continued, values first:

IC50 [µM]	Structure (SMILES)
> 30	O=C(c1ccc(NS(=O)(=O)c2ccccc2)cc1)c1cc2cc(Cl)ccc2oc1=O
> 30	Cc1ccc(S(=O)(=O)Nc2ccc(C(=O)c3cc4cc(Br)ccc4oc3=O)cc2)cc1
3.28	O=C(c1ccc(NS(=O)(=O)c2ccccc2)cc1)c1cc2ccccc2oc1=O
7.73	Cc1ccc(S(=O)(=O)Nc2ccc(C(=O)c3cc4cc(Br)cc(Br)c4oc3=O)cc2)cc1
> 30	O=C(c1ccc(NS(=O)(=O)c2ccccc2)cc1)c1cc2cc(Br)cc(Br)c2oc1=O
7.13	CC(C)(C)c1cc(C(C)(C)C)c2oc(=O)c(C(=O)c3ccc(NS(=O)(=O)c4ccccc4)cc3)cc2c1
> 30	COc1ccc2cc(C(=O)c3ccc(NS(=O)(=O)c4ccccc4)cc3)c(=O)oc2c1
3.58	Cc1ccc(S(=O)(=O)Nc2ccc(C(=O)c3cc4ccccc4oc3=O)cc2)cc1
4.6	Cc1ccc(S(=O)(=O)Nc2ccc(C(=O)c3cc4cc(F)ccc4oc3=O)cc2)cc1
0.0645	COc1cc2cc(C(=O)c3ccc(NS(=O)(=O)c4ccc(C)cc4)cc3)c(=O)oc2cc1O
7.18	O=C(c1ccc(NS(=O)(=O)c2ccccc2)cc1)c1cc2cc(F)ccc2oc1=O
0.294	CCN(CC)c1ccc2cc(C(=O)c3ccc(NS(=O)(=O)c4ccccc4)cc3)c(=O)oc2c1
